The values below come from ChEMBL document CHEMBL1124005, “Inhibitors of cyclic AMP phosphodiesterase. 4. Synthesis and evaluation of potential prodrugs of lixazinone (N-cyclohexyl-N-methyl-4-[(1,2,3,5-tetrahydro-2- oxoimidazo[2,1-b]quinazolin-7-yl)-oxy]butyramide, RS-82856)” (J Med Chem, 1988).

pIC50: −log10 of the molar value. Activity calls are given as the source filed them. The calls are words filed in the database; no cut-off is given here.

The test system of data set [1] is Canis familiaris. Kind of data set: In vivo inotropic activity in canine model by intravenous administration of 0.10 mg/kg efficacious dose. The data set is classed as functional, Canis lupus familiaris. Particulars: dose 0.1 mg/kg.
Data set [2] deals with Canis familiaris. Kind of data set: In vivo inotropic activity in canine model by intraduodenal administration of 0.316 mg/kg efficacious dose. Type of data set: functional, Canis lupus familiaris.
Data set [3] in a line: In vitro inhibitory activity against platelet phosphodiesterase (PDE). A digest of the protocol:
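Human platelet cAMP PDE in 10 mM Tris-HCl pH 7.7, 10 mM MgSO4, 1 µM […]. Compounds dissolved in DMSO, held 10 min in medium before enzyme addition, then 10 min at 30 °C. Five inhibitor concentrations run in triplicate; IC50 read graphically from mean curves.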

Data set [4] has as its system Canis familiaris. Kind of data set: In vivo inotropic activity in canine model by intraduodenal administration of 3.16 mg/kg efficacious dose. Type of data set: functional, Canis lupus familiaris.
For another data set, the species on record is Homo sapiens. Kind of data set: Inhibition of platelet aggregation. Type of data set: functional.
For data set [5], the system named is Canis familiaris. Kind of data set: In vivo inotropic activity in canine model by intraduodenal administration of 1.0 mg/kg efficacious dose. The data set is classed as functional, Canis lupus familiaris.
The test system of data set [6] is Canis familiaris. Kind of data set: In vivo inotropic activity in canine model by intravenous administration of 0.316 mg/kg efficacious dose. The data set is classed as functional, Canis lupus familiaris.
In data set [7] the test system is Canis familiaris. Kind of data set: Pharmacokinetic parameter AUC was determined in dog after oral administration of 17b. Particulars: in vivo. Type of data set: ADME, organism-based, Canis lupus familiaris. A digest of the protocol: (§1)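 Six fasted conscious female dogs (9.4–10.5 kg) were each given one oral hard-gelatin capsule, dose equivalent to 15 mg parent drug, with 1 week between doses. Jugular blood was sampled at 0–24 h. Plasma parent drug was measured by HPLC after SCX/C-18 extraction (C-8, 280 nm, limit 5 ng/mL). AUC0–24 h was calculated by trapezoidal rule; values are mean ± SD.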

For data set [8], the system named is Canis familiaris. Kind of data set: Pharmacokinetic parameter AUC was determined in dog after oral administration of 2b. The data set is classed as ADME, organism-based, Canis lupus familiaris. Particulars: in vivo. The method, boiled down: as §1
Data set [9] concerns Canis familiaris. Kind of data set: In vivo inotropic activity in canine model by intravenous administration 1.0 mg/kg efficacious dose. Type of data set: functional, Canis lupus familiaris.
Data set [10] concerns Canis familiaris. Kind of data set: In vivo inotropic activity in canine model by intravenous administration (Inactive). As to conditions: Canis lupus familiaris. Type of data set: functional, organism-based.
Data set [11] concerns Canis familiaris. Kind of data set: In vivo inotropic activity in canine model by intraduodenal administration (Inactive). The data set is classed as functional, organism-based. Particulars: Canis lupus familiaris.

For the compound `CN(C(=O)CCCOc1ccc2c(c1)CN1CC(=O)N(CN3CCOCC3)C1=N2)C1CCCCC1`, the “Max CF response” value stood at 65% with Canis familiaris [1] and 25% in the data set on Canis familiaris [2]. Also, in data set [3], the IC50 (in general, the point on the concentration scale where inhibition reaches its midpoint) stood at 16 nM.

For the compound `Br.CN(C(=O)CCCOc1ccc2c(c1)CN(CC(=O)OC1CCCCC1)C(N)=N2)C1CCCCC1`, the “Max CF response” value with Canis familiaris [4] is on record as 45%. In addition, in the data set filed under Homo sapiens, the pIC50 (usually −log10 of the IC50, conventionally taken in molar units) was 5.92. The same compound returned an IC50 in data set [3] of 52 nM.

For the compound `CN(C(=O)C(CCOc1ccc2c(c1)CN1CC(=O)NC1=N2)C(=O)O)C1CCCCC1` (stereo not given), the “Max CF response” value in the data set with Canis familiaris [5] is reported as 20%; with Canis familiaris [6] it was 58%. For the same compound, in data set [3], the 50% inhibitory concentration (IC50) is 5 nM.

On to `Br.CCOC(=O)CN1Cc2cc(OCCCC(=O)N(C)C3CCCCC3)ccc2N=C1N`, for which the “Max CF response” value in the data set with Canis familiaris [4] turned out to be 62%; with Canis familiaris [6] it was 75%. Also, the IC50 in [3] is recorded as 9.3 nM.

In data set [3], `CN(C(=O)CCCOc1ccc2c(c1)CN1CC(=O)N(COC(=O)C(C)(C)C)C1=N2)C1CCCCC1` registered a 50% inhibitory concentration (IC50) of 150 nM.

For the compound `Br.CN(C(=O)CCCOc1ccc2c(c1)CN(CC(N)=O)C(N)=N2)C1CCCCC1`, the “Max CF response” value with Canis familiaris [4] and in the data set on Canis familiaris [6] was 37% throughout. The negative logarithm of the IC50 (pIC50) in the data set filed under Homo sapiens was 5.38. In addition, the half-maximal inhibitory concentration (IC50) in data set [3] came out at 120 nM.

Take `CN(C(=O)CCCOc1ccc2c(c1)CN(CC(N)=O)C(=O)N2)C1CCCCC1`: in data set [3], the concentration for half-maximal inhibition (IC50) was determined as 18500 nM.

Take `Br.CC(OC(=O)CN1Cc2cc(OCCCC(=O)N(C)C3CCCCC3)ccc2N=C1N)c1ccccc1` (stereo not given): the “Max CF response” value is 64% in the data set on Canis familiaris [4] and 61% in the data set on Canis familiaris [6]. In addition, the pIC50 in the data set listed under Homo sapiens was 6.82. In data set [3], this compound displayed an IC50 of 8 nM.

`Br.CN(C(=O)CCCOc1ccc2c(c1)CN(CC(=O)N1CCCCC1)C(N)=N2)C1CCCCC1` came in with an IC50 in data set [3] of 10 nM.

Regarding `CN(C(=O)CCCOc1ccc2c(c1)CN1CC(=O)NC1=N2)C1CCCCC1` [LIXAZINONE], the “Max CF response” value is given as 71% in the data set with Canis familiaris [1] and 42% with Canis familiaris [2]. Besides, in the data set filed under Homo sapiens, the pIC50 is 7.30. Also, the figures for the area under the curve (AUC) in the data set with Canis familiaris [7] and in the data set with Canis familiaris [8] were 268 ng·h/mL and 257 ng·h/mL, respectively. The IC50 in [3] is 6 nM.

`Br.CN(C(=O)CCCOc1ccc2c(c1)CN(CC(=O)N1CCOCC1)C(N)=N2)C1CCCCC1`: the “Max CF response” value is on record as 70% in the data set with Canis familiaris [4] and 71% in the data set on Canis familiaris [6]. Moreover, the pIC50 in the data set listed under Homo sapiens was 6.15. The compound further yielded an IC50 in [3] of 52 nM.

Regarding `CN(C(=O)CCCOc1ccc(N)c(CN2CC(=O)NC2=O)c1)C1CCCCC1`, the concentration for half-maximal inhibition (IC50) in data set [3] is listed as 3400 nM.

In data set [3], `Br.CN(C(=O)CCCOc1ccc2c(c1)CN(CC(=O)OCC(C)(C)C)C(N)=N2)C1CCCCC1` registered a half-maximal inhibitory concentration (IC50) of 35 nM.

In the case of `CCOC(=O)CN1Cc2cc(OCCCC(=O)N(C)C3CCCCC3)ccc2N=C1NC(C)=O`, the “Max CF response” value with Canis familiaris [4] and in the data set with Canis familiaris [9] was 58% throughout. For the same compound, the pIC50 in the data set filed under Homo sapiens is 4.00. For the same compound, the IC50 in [3] came to 3100 nM.

Regarding `Br.CC(C)OC(=O)CN1Cc2cc(OCCCC(=O)N(C)C3CCCCC3)ccc2N=C1N`, the “Max CF response” value in the data set with Canis familiaris [4] was 31%; in the data set on Canis familiaris [6], 40%. For the same compound, the pIC50 in the data set listed under Homo sapiens is 5.47. For the same compound, the IC50 in [3] is recorded as 63 nM.

Regarding `Br.CN(C(=O)CCCOc1ccc2c(c1)CN(CC(=O)O)C(N)=N2)C1CCCCC1`, the “Max CF response” value in the data set on Canis familiaris [10] and in the data set on Canis familiaris [11] was “inactive” in each case. Moreover, the IC50 in [3] is recorded as 60 nM.

For `CCOC(=O)C(CCOc1ccc2c(c1)CN1CC(=O)NC1=N2)C(=O)N(C)C1CCCCC1` (stereo not given), the “Max CF response” value in the data set with Canis familiaris [5] and with Canis familiaris [6] was 50% each time. Besides, the IC50 in data set [3] stood at 6.1 nM.

Regarding `Br.CC(OC(=O)CN1Cc2cc(OCCCC(=O)N(C)C3CCCCC3)ccc2N=C1N)C(C)(C)C` (stereo not given), the “Max CF response” value in the data set on Canis familiaris [4] worked out at 62%. The same compound had a negative logarithm of the IC50 (pIC50) in the data set listed under Homo sapiens of 4.77. This compound also displayed an IC50 in [3] of 470 nM.

`Br.CN(C(=O)CCCOc1ccc2c(c1)CN(CC(=O)Nc1ccccc1)C(N)=N2)C1CCCCC1`: the “Max CF response” value in the data set on Canis familiaris [4] was found to be 37%; in the data set on Canis familiaris [6], 64%. Further, the negative logarithm of the IC50 (pIC50) in the data set listed under Homo sapiens was 5.27. The compound also returned an IC50 in data set [3] of 100 nM.

In the data set listed under Homo sapiens, `Br.CN(C(=O)CCCOc1ccc2c(c1)CN(CC(=O)OC(C)(C)C)C(N)=N2)C1CCCCC1` had a pIC50 of 5.37. In addition, the “Max CF response” value in the data set with Canis familiaris [10] and with Canis familiaris [11] was “inactive” in each case. The compound also registered a 50% inhibitory concentration (IC50) in data set [3] of 430 nM.
